In ChEMBL document CHEMBL1126276, “Synthesis and antimalarial properties of 1-imino derivatives of 7-chloro-3-substituted-3,4-dihydro-1,9(2H,10H)-acridinediones and related structures” (J Med Chem, 1992):

How the values were obtained:
Assay type in all cases: functional
[1] = system: Plasmodium berghei; experiment: (§1) Antimalarial activity in Plasmodium berghei infected mice (Mus musculus) after 10 mg/kg subcutaneous dose
How it was run: (§2)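 Normal drug-sensitive P. berghei strain in mice. Compound dissolved or suspended in sesame or peanut oil, given parenterally as a single subcutaneous dose 72 h postinfection.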

[2] = system: Plasmodium berghei; experiment: Antimalarial activity in Plasmodium berghei infected mice (Mus musculus) after subcutaneous 160 mg/kg dose; how it was run: as §2
[3] = system: Plasmodium berghei; experiment: (§3) Antimalarial activity in Plasmodium berghei infected mice (Mus musculus) after 20 mg/kg subcutaneous dose; how it was run: as §2
[4] = system: Plasmodium berghei; experiment: Antimalarial activity in Plasmodium berghei infected mice (Mus musculus) after subcutaneous 320 mg/kg dose; how it was run: as §2
[5] = system: Plasmodium berghei; experiment: (§4) Antimalarial activity in Plasmodium berghei infected mice (Mus musculus) after 40 mg/kg subcutaneous dose; how it was run: as §2
[6] = system: Plasmodium berghei; experiment: Antimalarial activity in Plasmodium berghei infected mice (Mus musculus) after subcutaneous 640 mg/kg dose; how it was run: as §2
[7] = system: Plasmodium berghei; experiment: (§5) Antimalarial activity in Plasmodium berghei infected mice (Mus musculus) after 80 mg/kg subcutaneous dose; how it was run: as §2
[8] = system: Plasmodium berghei; experiment: as §1; remark: listed apart in the source
How it was run: (§6)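 […] in mice infected with a normal drug-sensitive P. berghei strain. Compound dissolved or suspended in sesame or peanut oil, given as a single subcutaneous dose 72 h postinfection.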

[9] = system: Plasmodium berghei; experiment: (§7) Antimalarial activity in Plasmodium berghei infected mice (Mus musculus) after 5 mg/kg subcutaneous dose; how it was run: as §6
[10] = system: Plasmodium berghei; experiment: as §7; how it was run: as §2; remark: listed apart in the source
[11] = system: Plasmodium berghei; experiment: Antimalarial activity in Plasmodium berghei infected mice (Mus musculus) after 640 mg/kg subcutaneous dose; how it was run: as §6
[12] = system: Plasmodium berghei; experiment: Antimalarial activity in Plasmodium berghei infected mice (Mus musculus) after 160 mg/kg subcutaneous dose; how it was run: as §6
[13] = system: Plasmodium berghei; experiment: as §3; how it was run: as §6; remark: listed apart in the source
[14] = system: Plasmodium berghei; experiment: as §5; how it was run: as §6; remark: listed apart in the source
[15] = system: Plasmodium berghei; experiment: as §4; how it was run: as §6; remark: listed apart in the source

Structure (SMILES) | No. of cured mice [1] | No. of cured mice [2] | No. of cured mice [3] | No. of cured mice [4] | No. of cured mice [5] | No. of cured mice [6] | No. of cured mice [7] | Delta mean survival time [8] | Delta mean survival time [9] | No. of cured mice [10] | No. of toxic deaths [11] | Delta mean survival time [12] | Delta mean survival time [13] | Delta mean survival time [14] | Delta mean survival time [15]
CN(C)CCC/N=C1\CC(c2ccc(Cl)cc2Cl)Cc2nc3ccc(Cl)cc3c(O)c21 (centres undefined) | 3 | 5 | 5 | 5 | 5 | 5 | 5 | 13.6 | 7.4 | 1 |  |  |  |  | 
CN(C)CCC/N=C1\CC(c2ccc(Cl)cc2Cl)Cc2nc3cc(Cl)ccc3c(O)c21 (centres undefined) |  | 4 |  | 5 | 1 | 3 |  |  |  |  | 2 | 13.8 | 2.8 | 12 | 6.3
